A selection: hits, their analogues and other compounds. The true share with any hit is near 2.3%.
RORa activator – RORA (human) activation | P35398 | activation, % at 10 µM | CHO-K1 Gal4-RORA LBD luciferase reporter, luminescence; percent increase over mock-subtracted basal signal | 65,000 tested, 1.5% active;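 active = activation above the mean of all tested compounds plus 3 SD, cut at about 49% in these data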;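 also: 0% = DMSO-treated RORA cells and 100% = added signal equal to DMSO minus mock-transfected cells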
Target sequence (P35398 whole entry, looked up, the tested form may be a part): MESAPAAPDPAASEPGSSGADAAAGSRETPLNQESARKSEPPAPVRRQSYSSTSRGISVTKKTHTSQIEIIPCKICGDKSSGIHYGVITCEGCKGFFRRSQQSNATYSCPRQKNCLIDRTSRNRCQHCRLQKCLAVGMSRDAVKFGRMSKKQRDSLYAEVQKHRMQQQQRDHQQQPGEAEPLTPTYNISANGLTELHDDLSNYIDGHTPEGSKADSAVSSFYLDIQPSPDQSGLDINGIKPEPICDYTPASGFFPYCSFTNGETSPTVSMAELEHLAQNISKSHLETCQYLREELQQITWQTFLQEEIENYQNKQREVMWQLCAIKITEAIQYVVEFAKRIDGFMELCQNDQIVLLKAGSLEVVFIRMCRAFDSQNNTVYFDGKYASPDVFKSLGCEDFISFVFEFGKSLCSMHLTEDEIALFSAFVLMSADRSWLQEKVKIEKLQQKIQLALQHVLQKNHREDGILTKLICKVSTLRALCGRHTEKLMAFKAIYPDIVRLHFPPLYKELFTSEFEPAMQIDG
JNK3 blocker – inhibitors of human JNK3 kinase | P53779 | purified JNK3 kinase activity, HTS | inhibition, % at 8 µM | 60,000 tested, 0.61% active; in the data active = inhibition above about 17%;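 also: 0% = DMSO and 100% = reference inhibitor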
SF1 activator – activates the human nuclear receptor SF-1; Q13285; CHO-K1 Gal4-SF-1 LBD luciferase reporter; % increase over DMSO SF-1-specific signal; activation, % at 10 µM; 65,000 tested, 1.9% active;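 active = activation above the mean activation of all tested compounds plus 3 SD, cut at about 50% in these data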
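Material: Transient Gal4-SF-1 LBD reporter, CHO-K1 | Input: 4,000 cells/well | Dosing: One dose, 10 µM compound, 1% DMSO | Incubation: 20 h compound treatment, 37 °C | Detection: SteadyLite luciferase luminescence | Evaluation: Percent activation relative to DMSO median and mock-transfected background | Benchmarks: DMSO-treated SF-1-transfected cells as negative, DMSO-treated mock-transfected cells lacking SF-1 as background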
MT1-MMP txn act – activates MT1-MMP transcription; HT1080 MT1-MMP promoter luciferase reporter, luminescence, overnight; active compounds read high; activation factor at 10 µM; 86,000 tested, 0.16% active; AID 750;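 active = activation factor of at least 2 for MT1-MMP transcription at 10 µM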
* hit, by the source's call.

Results for Cc1cc(-c2ccc(F)cc2)nc2cc(C(N)=O)nn12 ?
RORa activator: -10.7; JNK3 blocker: -6.8; SF1 activator: -4.1; MT1-MMP txn act: 1

How did CC1=C(C(=O)OCc2ccccc2)C(c2ccccc2OC(=O)c2ccc(I)cc2)NC(=O)N1CCCC(=O)O (stereo not drawn) do in these assays?
MT1-MMP txn act: 1.1

How did COc1cc(C2NC(=O)NC(C)=C2C(=O)OC2CCCCC2)cc(Br)c1O (stereo not drawn) do in these assays?
RORa activator: -21.8; JNK3 blocker: 9.8; SF1 activator: 17.9; MT1-MMP txn act: 1

What do the screens show for `Cc1ccccc1-c1noc(-c2ccc(Cl)cc2)n1`?
MT1-MMP txn act: 2.1*

What do the screens show for `c1cncc(Nc2nc(-c3cccs3)cs2)c1`?
RORa activator: 58.9*; JNK3 blocker: -5.2; SF1 activator: 76.3*; MT1-MMP txn act: 1.4

How did O=C(Nc1nnc(Cc2ccccc2)s1)c1cccs1 do in these assays?
RORa activator: 22.9; JNK3 blocker: -4.6; SF1 activator: 81.3*; MT1-MMP txn act: 1.3

What do the screens show for `C=C(C)Cn1c(N2CC(C)CC(C)C2)nc2c1c(=O)[nH]c(=O)n2C` (stereo not drawn)?
RORa activator: -8.4; JNK3 blocker: -1.3; SF1 activator: -23.1; MT1-MMP txn act: 1.1

How did CN(C)c1nc(N)nc(CSc2nnnn2-c2ccccc2)n1 do in these assays?
MT1-MMP txn act: 1.1

How did Cn1c(CN2CCCC2)nc2cc(NC(=O)c3ccco3)ccc21 do in these assays?
RORa activator: 47.7; JNK3 blocker: -0.4; SF1 activator: 50.1*; MT1-MMP txn act: 1.3

Results for COC(=O)c1ccc(C(NC(=O)OCc2ccccc2)/C(=C/[C@@H](C)C(=O)Nc2ccccc2)C(F)(F)F)cc1 (stereo partly drawn) ?
MT1-MMP txn act: 1.1

Results for CCSc1nnc(NC(=O)c2cccs2)s1 ?
RORa activator: 49.9*; JNK3 blocker: 1.4; SF1 activator: 43.2; MT1-MMP txn act: 1.3

What do the screens show for `CCOC(=O)c1cnn2c(C)cc(-c3ccc(F)cc3)nc12`?
RORa activator: 67.7*; JNK3 blocker: 5.6; SF1 activator: 27.9; MT1-MMP txn act: 1.5

How did Cc1c(C(=O)Nc2ccc(Cl)cn2)oc2ccccc12 do in these assays?
RORa activator: -20.1; JNK3 blocker: -0.9; SF1 activator: 1.9; MT1-MMP txn act: 2.1*

Results for CCCc1nc(Nc2nc3ccccc3o2)nc(C)c1C(=O)OCC ?
RORa activator: 49.2*; JNK3 blocker: 2.5; SF1 activator: 80.7*; MT1-MMP txn act: 0.7

What do the screens show for `Cc1nc(NC(=O)C2CC3CCCC(C2)C3=O)sc1C` (stereo not drawn)?
RORa activator: 62.1*; JNK3 blocker: 7.1; SF1 activator: 53.7*; MT1-MMP txn act: 1.6

Results for COC(=O)CC/C(O)=C1/C(=N)CC(C)(C)CC1=O ?
MT1-MMP txn act: 1.1

What do the screens show for `O=C(c1cccs1)N1CCn2c1nc1ccccc12`?
RORa activator: 36.8; JNK3 blocker: 1.2; SF1 activator: 53.2*; MT1-MMP txn act: 1.5

Results for CC1CCCC(C)N1CCNC(=O)CCn1nc(-c2ccccc2)ccc1=O (stereo not drawn) ?
RORa activator: -5.0; JNK3 blocker: -5.3; SF1 activator: -5.9; MT1-MMP txn act: 1.2

Results for COc1cccc(-c2nc(-c3ccccn3)no2)c1OC ?
RORa activator: 15.4; JNK3 blocker: -0.9; SF1 activator: 50.0*; MT1-MMP txn act: 1.3

How did CCc1nnc(NC(=O)c2cc3c(s2)CCCCC3)s1 do in these assays?
RORa activator: 34.5; SF1 activator: 73.5*; MT1-MMP txn act: 0.9

What do the screens show for `CC[Si](CC)(CC)c1c2c(nc3ccc(OC)cc13)-c1cccc(=O)n1C2`?
MT1-MMP txn act: 1

Results for COc1ccc(-c2nnc(SCC(=O)NCc3cccs3)n2CC(C)C)cc1 ?
MT1-MMP txn act: 1.1

Results for COc1ccc2nc(NC(=O)C3COc4ccccc4O3)sc2c1 (stereo not drawn) ?
RORa activator: 8.7; JNK3 blocker: -2.1; SF1 activator: 22.0; MT1-MMP txn act: 0.9

Results for COC(=O)c1ccccc1NC(=O)CN(c1ccc(OC)cc1)S(C)(=O)=O ?
MT1-MMP txn act: 1.3

What do the screens show for `CC1CCCN(c2ncnc3c2cnn3-c2ccccc2)C1` (stereo not drawn)?
RORa activator: -56.6; JNK3 blocker: -0.5; SF1 activator: -48.2

What do the screens show for `CCOC(=O)N1CCN(C(=O)c2ccccc2-c2ccccc2)CC1`?
RORa activator: 17.4; JNK3 blocker: 7.5; SF1 activator: 60.3*; MT1-MMP txn act: 0.5

What do the screens show for `CSc1ccc(-c2nnn(Cc3ccccn3)n2)cc1`?
RORa activator: 55.5*; JNK3 blocker: 0.3; SF1 activator: 57.2*; MT1-MMP txn act: 2*

Results for CCOn1c(=O)c(C)[n+]([O-])c2ccccc21 ?
MT1-MMP txn act: 1.1

Results for CCCCNC(=O)C(c1ccc(OCC(=O)OC)c(C(=O)OC)c1)N(CCc1c[nH]c2ccccc12)C(=O)CCCCCN1C(=O)NC(c2ccc(-c3ccccc3)cc2)C(C(=O)OCc2ccccc2)=C1C (stereo not drawn) ?
MT1-MMP txn act: 1

What do the screens show for `CNc1sc(C(=O)c2ccccc2F)c(N)c1-c1nc2ccccc2s1`?
MT1-MMP txn act: 2.1*

How did COc1cc(C(=O)N2CCN(c3ccc(C)cc3C)CC2)cc(OC)c1OC do in these assays?
RORa activator: 64.0*; JNK3 blocker: -7.4; SF1 activator: 12.2

What do the screens show for `CNc1nc(-c2ccc(Cl)cc2)cs1`?
RORa activator: 47.1; SF1 activator: 63.5*; MT1-MMP txn act: 1.2

How did CCOC(=O)c1cnc2ccc(OCC)cc2c1N1CCN(C)CC1 do in these assays?
RORa activator: 22.0; JNK3 blocker: 8.0; SF1 activator: -4.2; MT1-MMP txn act: 1.1

Results for COc1ccc2nc(NC(=O)c3cccc(OCc4c(C)noc4C)c3)sc2c1 ?
RORa activator: 86.2*; JNK3 blocker: 3.3; SF1 activator: 35.8; MT1-MMP txn act: 0.6

How did COc1ccc(-c2coc3cc(O)cc(O)c3c2=O)cc1 do in these assays?
RORa activator: 30.5; JNK3 blocker: -6.0; SF1 activator: 97.2*; MT1-MMP txn act: 1.1

Results for COc1ccccc1N1CCN(C(=O)Cn2c(=O)[nH]c3ccsc3c2=O)CC1 ?
MT1-MMP txn act: 1.1

How did CCOc1ccc(N(CC(=O)NCC2CCCO2)C(=O)CCC(=O)Nc2ccccn2)cc1 (stereo not drawn) do in these assays?
MT1-MMP txn act: 1.1

What do the screens show for `CC(Cc1ccccc1)C(=O)NCC1CC1` (stereo not drawn)?
MT1-MMP txn act: 1

What do the screens show for `CN(C)S(=O)(=O)N1CCN(C(=O)c2cccs2)CC1`?
MT1-MMP txn act: 1.1

What do the screens show for `Cc1ccccc1Cn1ccc(NC(=O)c2onc(C)c2Cl)n1`?
RORa activator: 87.0*; JNK3 blocker: 4.0; SF1 activator: 10.9; MT1-MMP txn act: 1.4

How did Cc1cc(C(=O)CSc2nnnn2C)c(C)n1-c1ccc2c(c1)OCCO2 do in these assays?
RORa activator: 36.1; JNK3 blocker: -6.3; SF1 activator: 54.0*; MT1-MMP txn act: 1.6
